According to paper PMC4511165 (Biochemistry, 2015):
“Also recorded” adds a separate entry of the source.

Key:
MMP-1 [1] = molecular target: T1, MMP-1 (Homo sapiens, UniProt P03956); assay: Inhibition of MMP-1 by non-cleaved peptomers; type: biochemical; conditions: MS-1 up to 200 µM; concentration for MS-2 not given; data not shown
T1 sequence (P03956 100-469): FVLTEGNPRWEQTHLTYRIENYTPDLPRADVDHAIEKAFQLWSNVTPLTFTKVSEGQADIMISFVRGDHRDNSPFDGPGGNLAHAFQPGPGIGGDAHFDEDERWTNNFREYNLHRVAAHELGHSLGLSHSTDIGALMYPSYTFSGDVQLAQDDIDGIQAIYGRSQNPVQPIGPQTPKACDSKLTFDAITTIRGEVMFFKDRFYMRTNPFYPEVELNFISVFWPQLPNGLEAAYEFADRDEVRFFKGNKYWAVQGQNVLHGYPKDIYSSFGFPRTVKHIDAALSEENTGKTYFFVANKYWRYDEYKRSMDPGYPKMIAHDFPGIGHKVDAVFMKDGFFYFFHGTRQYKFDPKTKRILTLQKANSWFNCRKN

MMP-8 [2] = molecular target: T2, MMP-8 (Homo sapiens, UniProt P22894); assay: Inhibition of MMP-8 by non-cleaved peptomers; type: biochemical; conditions: MS-1 up to 200 µM; concentration for MS-2 not given; data not shown
MMP-13 [3] = molecular target: T3, MMP-13 (Homo sapiens, UniProt P45452); assay: Inhibition of MMP-13 by non-cleaved peptomers; type: biochemical; conditions: MS-1 up to 200 µM; concentration for MS-2 not given; data not shown
MMP-14/MT1-MMP = MMP-14/MT1-MMP (Homo sapiens, UniProt P50281); assay: Inhibition of MT1-MMP by non-cleaved peptomers; type: biochemical; conditions: MS-1 up to 200 µM; concentration for MS-2 not given; data not shown
CD thermal transition = type: physicochemical; conditions: decrease relative to α1(I)772–786 THP
MMP-1 [4] = molecular target: T1, MMP-1; assay: Hydrolysis of fluorogenic; type: biochemical; conditions: 30 °C; for hydrolysis of fluorogenic peptomer by MMP-1: FRET kinetic assay, TSB*Zn buffer
Method in brief: (§1)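 Enzymes were activated with 1 mM […] at 37 °C for 60 min and diluted in TSB*Zn. The Mca/Dnp substrate was equilibrated in TSB at 4 °C for 24 h and quantified at 363 nm (εDnp 15900 M−1 cm−1). Twelve 1:1 dilutions were made from a 100 µM stock, and enzyme was added from a 100 nM 20× stock. Fluorescence was read every 8 s for 600 s at 30 °C, with a final read at 24 h. The 25 µM sample was analysed by HPLC for % cleavage; triplicate.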

MMP-8 [5] = molecular target: T2, MMP-8; assay: Hydrolysis of fluorogenic; type: biochemical; conditions: 30 °C; for hydrolysis of fluorogenic peptomer by MMP-8: FRET kinetic assay, TSB*Zn buffer
Method in brief: as §1

MMP-13 [6] = molecular target: T3, MMP-13; assay: Hydrolysis of fluorogenic; type: biochemical
Method in brief: as §1

[7] = molecular target: T4, MMP-14/MT1-MMP (ectodomain, soluble MT1-MMP) (Homo sapiens, UniProt P50281); assay: Hydrolysis of fluorogenic; type: biochemical
Method in brief: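 Soluble ectodomain was activated with 0.1 equiv trypsin-3 for 1 h at 37 °C, quenched with AEBSF and diluted in TSB*Zn. The Mca/Dnp substrate was equilibrated in TSB at 4 °C for 24 h and quantified at 363 nm. Twelve 1:1 dilutions were made from a 100 µM stock, and enzyme was added from a 100 nM 20× stock. Fluorescence was read every 8 s for 600 s at 30 °C, with a final read at 24 h. The 25 µM sample was analysed by HPLC for % cleavage; triplicate.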

MMP-1 [8] = molecular target: T1, MMP-1; assay: HPLC-monitored hydrolysis of peptomeric THPs by MMP-1; type: biochemical; conditions: room temperature, 24 h; MALDI-TOF MS / HPLC of products
Method in brief: (§2)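 Full-length human enzymes were activated with 1 mM […] for 60 min at 37 °C, then diluted to 100 nM in ice-cold TSB*Zn (Tris, NaCl, CaCl2, ZnCl2, Brij-35, pH 7.5). Substrates were pre-equilibrated in TSB at 4 °C for 24 h. Reactions used 20 nM enzyme at 1:1000 enzyme:substrate for 24 h at room temperature (some also at 37 °C). Reactions were quenched with 50 mM EDTA; triplicate RP-HPLC peak integration at 220 nm, with MALDI-TOF identifying products.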

MMP-8 [9] = molecular target: T2, MMP-8; assay: HPLC-monitored hydrolysis of peptomeric THPs by MMP-8; type: biochemical; conditions: room temperature, 24 h; MALDI-TOF MS / HPLC of products
Method in brief: as §2

MMP-13 [10] = molecular target: T3, MMP-13; assay: HPLC-monitored hydrolysis of peptomeric THPs by MMP-13; type: biochemical; conditions: 24 h; for cleavage site, MMP-13: room temperature, MALDI-TOF MS / HPLC of products
Method in brief: as §2

[11] = molecular target: T4, MMP-14/MT1-MMP (ectodomain, soluble MT1-MMP); assay: HPLC-monitored hydrolysis of peptomeric THPs by MT1-MMP; type: biochemical; conditions: room temperature, 24 h; MALDI-TOF MS / HPLC of products
Method in brief: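 Soluble ectodomain was activated with 0.1 equiv trypsin-3 for 1 h at 37 °C. Trypsin was quenched with 100 equiv AEBSF for 15 min at room temperature, then the enzyme was diluted in cold TSB*Zn (pH 7.5). Substrates were pre-equilibrated in TSB at 4 °C for 24 h. Reactions used 20 nM enzyme at 1:1000 enzyme:substrate for 24 h at room temperature (some also at 37 °C). Reactions were quenched with 50 mM EDTA; triplicate RP-HPLC integration at 220 nm, MALDI-TOF for products.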

MMP-3 = MMP-3 (Homo sapiens, UniProt P08254); assay: Hydrolysis of Ac-pfTHP-1 by noncollagenolytic MMP-3; type: biochemical; conditions: data not shown
[12] = RP-HPLC, 25 µM peptomer, 24 h, data not shown
[13] = RP-HPLC, 25 µM peptomer, 30 °C, 24 h, data not shown

T2 sequence (P22894 101-467): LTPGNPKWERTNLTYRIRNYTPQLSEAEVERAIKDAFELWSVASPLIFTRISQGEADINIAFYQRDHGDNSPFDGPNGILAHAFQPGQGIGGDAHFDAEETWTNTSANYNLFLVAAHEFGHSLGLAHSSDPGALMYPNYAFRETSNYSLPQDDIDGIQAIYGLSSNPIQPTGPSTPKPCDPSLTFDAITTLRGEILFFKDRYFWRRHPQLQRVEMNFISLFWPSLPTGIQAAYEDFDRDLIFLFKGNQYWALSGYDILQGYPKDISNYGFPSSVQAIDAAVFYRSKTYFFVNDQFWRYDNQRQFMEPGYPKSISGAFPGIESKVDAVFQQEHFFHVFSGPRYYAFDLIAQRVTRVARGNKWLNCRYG
MMP-3, sequence (P08254 100-477, species assumed): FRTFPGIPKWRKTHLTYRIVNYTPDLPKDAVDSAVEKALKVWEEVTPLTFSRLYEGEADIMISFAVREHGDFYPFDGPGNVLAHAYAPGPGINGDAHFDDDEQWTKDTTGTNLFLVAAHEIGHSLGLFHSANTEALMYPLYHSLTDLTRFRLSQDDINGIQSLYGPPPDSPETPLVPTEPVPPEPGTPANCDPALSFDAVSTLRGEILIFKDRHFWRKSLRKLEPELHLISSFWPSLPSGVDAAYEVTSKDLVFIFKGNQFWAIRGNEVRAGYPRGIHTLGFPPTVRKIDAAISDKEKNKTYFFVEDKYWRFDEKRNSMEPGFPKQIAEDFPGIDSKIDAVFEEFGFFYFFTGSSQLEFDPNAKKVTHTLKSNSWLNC

Row | Substance | Tm lower than that of parent THP by (CD thermal transition) | cleavage site, MMP-1 (MMP-1 [8]) | cleavage site, MMP-8 (MMP-8 [9]) | cleavage site, MMP-13 (MMP-13 [10]) | cleavage site, MT1-MMP [11] | other results
1 | (GPO)4-GPQG-NIle-AGQRGVVGLO(GPO)4-NH2 [MS-1] |  |  |  |  |  | inhibition of MMP-1 (MMP-1 [1]): No inhibition; inhibition of MMP-8 (MMP-8 [2]): No inhibition; inhibition of MMP-13 (MMP-13 [3]): No inhibition; inhibition of MT1-MMP (MMP-14/MT1-MMP): No inhibition
2 | (GPO)4GP-Lys(Mca)-G-Sar-AGQRGV-Lys(Dnp)-G- NLeu-O(GPO)4-NH2 [pfTHP-1] |  |  |  |  |  | hydrolysis of fluorogenic peptomer by MMP-1 (MMP-1 [4]): unable to hydrolyze; hydrolysis of fluorogenic peptomer by MMP-8 (MMP-8 [5]): unable to hydrolyze; cleavage site of fluorogenic peptomer, MMP-13 (MMP-13 [6]): between Gly778 and Gln779; cleavage sites of fluorogenic peptomer, MT1-MMP [7]: Gly781–Val782 and Arg780–Gly781 bonds
3 | (GPO)4GPQ-Sar-IAGQRGVVG-NLeu-GLO(GPO)4- NH2 [MS-9] | 13.5 °C | between Sar775 and Ile776 | between Sar775 and Ile776 | between Sar775 and Ile776 | between Sar775 and Ile776 | 
4 | (GPO)4GPQGWAGQRGVVG-NLeu-O(GPO)4-NH2 [MS-10] |  |  | Gly775-Trp776 bond | Gly775-Trp776 bond | Gly775-Trp776 bond; also recorded: occurring at several bonds | 
5 | Ac-(GPO)4-GP-Lys(Mca)-G-Sar-AGQRGV-Lys(Dnp) G-NLeu-O(GPO)4-NH2 [Ac-pfTHP-1] |  |  |  |  |  | hydrolysis of fluorogenic peptomer by MMP-1 (MMP-1 [4]): unable to hydrolyze; hydrolysis by MMP-1 (MMP-1 [4]; [12]): < 1%; hydrolysis of fluorogenic peptomer by MMP-8 (MMP-8 [5]): unable to hydrolyze; hydrolysis by MMP-8 (MMP-8 [5]; [12]): < 2%; hydrolysis by MMP-13 (MMP-13 [6]; [13]): 65%; cleavage site of fluorogenic peptomer, MMP-13 (MMP-13 [6]): between Gly778 and Gln779; hydrolysis by MT1-MMP [7, 13]: 22%; cleavage sites of fluorogenic peptomer, MT1-MMP [7]: Gly781–Val782 and Arg780–Gly781 bonds; hydrolysis by MMP-3 (MMP-3): not able to hydrolyze

Second part, led by results:

Row | Tm lower than that of parent THP by (CD thermal transition) | cleavage site, MMP-1 (MMP-1 [8]) | cleavage site, MMP-8 (MMP-8 [9]) | cleavage site, MMP-13 (MMP-13 [10]) | cleavage site, MT1-MMP [11] | Substance | other results
6 | 4 °C |  |  |  |  | (GPO)4G-Sar-QGIAGQRGVVGLO(GPO)4-NH2 [MS-4] | 
7 | 20 °C | between Sar775 and Ile776 | between Sar775 and Ile776 | between Sar775 and Ile776 | between Sar775 and Ile776 | (GPO)4GPQ-Sar-IAGQRGVVGLO(GPO)4-NH2 [MS-3] | 
8 |  | Gly775–Ile776 bond | Gly775–Ile776 bond | Gly775–Ile776 bond | Gly775–Ile776 bond | (GPO)4GPQGIAGQRGVVG-NLeu-O(GPO)4-NH2 [MS-7] | difference in MMP-13 hydrolysis versus parent THP (MMP-13 [10]; 37 °C, RP-HPLC, peptomer better substrate than parent THP): 2 fold
